Data as given in ChEMBL document CHEMBL3860025, “Antiproliferative and Anti-inflammatory Withanolides from Physalis angulata” (J Nat Prod, 2016).
pIC50: −log10 of the molar value.

Tests used:
[1] = Antiproliferative activity against human 786-0 cells assessed as inhibition of cell viability after 48 hrs by MTT reduction assay; type: functional, cell-based; conditions: 786-0, 48 h
How it was run: (§1)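 Cells grown in RPMI-1640 or EMEM with 10% FBS at 37 °C under 5% CO2. Seeded at 1 × 10^4 cells/well for 12 h, then exposed to a range of compound concentrations for 48 h. Viability read by MTT reduction. 5-Fluorouracil was the positive control. Each assay was repeated three times, and IC50 reported as mean ± SD.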

[2] = Antiproliferative activity against human 22Rv1 cells assessed as inhibition of cell viability after 48 hrs by MTT reduction assay; type: functional, cell-based, CWR22R; conditions: 22Rv1, 48 h; how it was run: as §1
[3] = Antiproliferative activity against human A375-S2 cells assessed as inhibition of cell viability after 48 hrs by MTT reduction assay; type: functional, cell-based; conditions: A375-S2, 48 h; how it was run: as §1
[4] = Antiinflammatory activity in mouse RAW264.7 cells assessed as inhibition of LPS-induced nitric oxide production after 24 hrs by Griess assay; type: functional, cell-based; conditions: RAW264.7, 24 h
How it was run: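 RAW 264.7 macrophages seeded at 1 × 10^6 cells/well, then incubated 24 h at 37 °C with LPS (1 μg/mL), with or without test compounds. NO measured by Griess reagent (0.1% N-(1-naphthyl)ethylenediamine plus 1% sulfanilamide in 5% H3PO4), absorbance at 540 nm. NO concentration and inhibition rate calculated from a standard curve. Hydrocortisone served as positive control.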

[5] = Antiproliferative activity against human C4-2B cells assessed as inhibition of cell viability after 48 hrs by MTT reduction assay; type: functional, cell-based; conditions: LNCaP C4-2B; how it was run: as §1
[6] = Antiproliferative activity against human ACHN cells assessed as inhibition of cell viability after 48 hrs by MTT reduction assay; type: functional, cell-based; how it was run: as §1
[7] = Antiproliferative activity against human A498 cells assessed as inhibition of cell viability after 48 hrs by MTT reduction assay; type: functional, cell-based; conditions: A498, 48 h; how it was run: as §1

| SMILES | pIC50 [1] | pIC50 [2] | pIC50 [3] | pIC50 [4] | pIC50 [5] | pIC50 [6] | pIC50 [7] |
| --- | --- | --- | --- | --- | --- | --- | --- |
| CC(=O)O[C@H]1C=C([C@H](C)[C@H]2CC(C)=C(C)C(=O)O2)[C@@]2(C)CC[C@H]3[C@@H](C[C@@H](O)[C@@]4(Cl)CC=CC(=O)[C@]34C)[C@]12O | 6.38 | 6.32 | 5.47 | 5.47 | 6.29 | 5.32 | 6.38 |
| CC1=C(CO)C[C@H]([C@]2(C)OC(=O)[C@]34[C@H](O)C[C@H]5[C@@H](CC=C6CC=CC(=O)[C@@]65C)[C@]3(O)[C@H](O)C[C@H]24)OC1=O | < 5.00 | < 5.00 | < 5.00 | 4.76 | < 5.00 | < 5.00 | < 5.00 |
| CC1=C(C)C(=O)O[C@@H]([C@@H](C)C2=C[C@@H]3OC(C)(C)O[C@@]34[C@@H]3C[C@@H](O)[C@@]5(O)CC=CC(=O)[C@]5(C)[C@H]3CC[C@]24C)C1 | < 5.00 | < 5.00 | < 5.00 | 4.25 | < 5.00 | < 5.00 | < 5.00 |
| CC(=O)O[C@H]1[C@@H]2O[C@]2([C@H](C)[C@H]2CC(C)=C(C)C(=O)O2)[C@@]2(C)CC[C@H]3[C@@H](C[C@H]4O[C@]45CC=CC(=O)[C@]35C)[C@@]12O | < 5.00 | < 5.00 | < 5.00 | 5.60 | < 5.00 | < 5.00 | < 5.00 |
| CC1=C(C)C(=O)O[C@@H]([C@]2(C)OC(=O)[C@]34CC[C@H]5[C@@H](CC=C6CC=CC(=O)[C@@]65C)[C@@](O)(O3)[C@@H](O)C[C@H]24)C1 | < 5.00 | < 5.00 | < 5.00 | 4.59 | < 5.00 | < 5.00 | < 5.00 |
| CC(=O)O[C@H]1C=C([C@H](C)[C@H]2CC(C)=C(C)C(=O)O2)[C@@]2(C)CC[C@H]3[C@@H](C[C@H]4O[C@]45CC=CC(=O)[C@]35C)[C@]12O | 6.18 | 6.20 | 5.47 | 5.52 | 6.74 | 5.97 | 6.18 |
| CC(=O)O[C@H]1C=C([C@H](C)[C@H]2CC(C)=C(C)C(=O)O2)[C@@]2(C)CC[C@H]3[C@@H](C[C@@H](O)[C@@]4(O)C[C@@H](O)CC(=O)[C@]34C)[C@@]12O | < 5.00 | < 5.00 | < 5.00 | < 4.00 | < 5.00 | < 5.00 | < 5.00 |
| CO[C@H]1CC(=O)[C@]2(C)[C@H]3CC[C@]4(C)C([C@H](C)[C@H]5CC(C)=C(C)C(=O)O5)=C[C@H](OC(C)=O)[C@@]4(O)[C@@H]3C[C@H]3O[C@]32C1 | 5.61 | 5.65 | < 5.00 | 5.25 | 5.94 | 5.12 | 5.33 |
| CO[C@@H]1CC(=O)[C@]2(C)[C@H]3CC[C@@]4(C)[C@@](O)([C@@H]3C[C@H]3O[C@]32C1)[C@@H](OC(C)=O)[C@@H]1O[C@@]14[C@H](C)[C@H]1CC(C)=C(C)C(=O)O1 | 5.66 | 5.93 | < 5.00 | 5.45 | 5.67 | < 5.00 | < 5.00 |
| CO[C@]12CC=CC(=O)[C@]1(C)[C@H]1CC[C@@]3(C)[C@](O)([C@@H](OC(C)=O)C[C@@]3(O)[C@H](C)[C@H]3CC(C)=C(C)C(=O)O3)[C@@H]1C[C@H]2O | < 5.00 | < 5.00 | < 5.00 | 5.45 | < 5.00 | < 5.00 | < 5.00 |
| CO[C@H]1C=C([C@H](C)[C@H]2CC(C)=C(C)C(=O)O2)[C@@]2(C)CC[C@H]3[C@@H](C[C@@H](O)[C@@]4(O)CC=CC(=O)[C@]34C)[C@@]12O | < 5.00 | < 5.00 | < 5.00 | 4.94 | < 5.00 | < 5.00 | < 5.00 |
| CC1=C(C)C(=O)O[C@@H]([C@@H](C)C2=C[C@@H]3O[C@@H](C)O[C@@]34[C@@H]3C[C@@H](O)[C@@]5(O)CC=CC(=O)[C@]5(C)[C@H]3CC[C@]24C)C1 | < 5.00 | < 5.00 | < 5.00 | 4.95 | < 5.00 | < 5.00 | < 5.00 |
| O=c1[nH]cc(F)c(=O)[nH]1 [FLUOROURACIL] | < 5.00 | 5.42 | 5.72 | – | 5.25 | 5.56 | 5.05 |
